For one experiment, the system named is HCT-116. The experiment is described as follows: Cytotoxicity against human HCT116 cells. The experiment is classed as functional, cell-based. The method, boiled down: (§1)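 Cell growth-inhibition assay run by a previously published procedure, with Taxotere as the reference compound.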
Another experiment deals with Bcl-2-like protein 1 (Homo sapiens, UniProt Q07817). The experiment is described as follows: Binding affinity to Bcl-xL by fluorescein-labeled Bak-BH3 peptide competition binding assay. The method, boiled down:
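Fluorescence polarization displacement: test compound competes with fluorescein-labeled Bak BH3-domain peptide for binding to Bcl-xL. Ki is derived as the dissociation constant at equilibrium against this reference ligand. Unlabeled Bak(BH3) peptide and a substituted terphenyl derivative serve as positive controls. Runs are done in duplicate.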

A further experiment deals with MCF7. The experiment is described as follows: Cytotoxicity against human MCF7 cells. The format is functional, cell-based. The method, boiled down:
as §1

In another experiment the test system is KB. The experiment is described as follows: Cytotoxicity against human KB cells. The experiment is classed as functional, cell-based. The method, boiled down: as §1
A further experiment concerns L1210. The experiment is described as follows: Cytotoxicity against mouse L1210 cells. The format is functional, cell-based. The method, boiled down: as §1

pIC50, pKi: −log10 of the molar value.

Sequence of Bcl-2-like protein 1 (Q07817 whole entry): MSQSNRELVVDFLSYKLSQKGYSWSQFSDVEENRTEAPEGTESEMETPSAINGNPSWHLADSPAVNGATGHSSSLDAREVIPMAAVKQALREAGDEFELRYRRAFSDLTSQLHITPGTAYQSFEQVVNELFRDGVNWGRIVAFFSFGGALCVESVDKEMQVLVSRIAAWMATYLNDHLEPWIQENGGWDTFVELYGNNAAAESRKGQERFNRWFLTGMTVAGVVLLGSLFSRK

By pIC50 is commonly meant the negative decadic logarithm of the IC50, by convention in mol/L. A low value points to a large IC50. The term pKi denotes the Ki on a negative log10 scale, so that one unit is a factor of ten. High values mean a small Ki, low ones a large Ki. Turning to `CC(=O)OC[C@]1(C)[C@@H](OC(C)=O)C[C@H](O[C@@H]2O[C@@H](C)[C@H](O)[C@@H](O)[C@H]2O)[C@]2(C)[C@H]3CC=C4[C@H]5C[C@](C)(C(=O)O)CC[C@]5(C)CC[C@@]4(C)[C@]3(C)CC[C@@H]12`, the results for the negative logarithm of the IC50 (pIC50) with HCT-116, in the experiment on MCF7 and in the experiment with KB were 5.10, 4.98 and 5.09, respectively. On Bcl-2-like protein 1, this molecule gave a pKi of 5.14.
In the same order, the values of `CC(=O)OC[C@]1(C)[C@@H](OC(C)=O)C[C@H](O)[C@]2(C)[C@H]3CC=C4[C@H]5C[C@](C)(C(=O)O)CC[C@]5(C)CC[C@@]4(C)[C@]3(C)CC[C@@H]12` are 5.33, 5.22, 5.27 and 4.75.
The matching figures for `COC(=O)[C@]1(C)CC[C@]2(C)CC[C@]3(C)C(=CC[C@@H]4[C@@]5(C)[C@@H](O[C@@H]6O[C@@H](C)[C@H](O)[C@@H](O)[C@H]6O)C[C@H](O)[C@@](C)(COC(C)=O)[C@@H]5CC[C@]43C)[C@H]2C1`: 6.40, 6.30, 6.15 and < 4.00.
For the molecule `CC(C)=CC(=O)O[C@@H]1CC(C)(C)C[C@@H]2C3=CC[C@@H]4[C@@]5(C)CCC(=O)[C@](C)(CO)[C@@H]5CC[C@@]4(C)[C@]3(C)CC[C@]21C(=O)O`, the negative logarithm of the IC50 (pIC50) was 4.94 in the experiment on HCT-116, 4.91 in the experiment on L1210, 4.37 in the experiment with MCF7 and 4.45 in the experiment with KB. At Bcl-2-like protein 1, this molecule showed a pKi of 5.28.
Turning to `COC(=O)[C@]1(C)CC[C@]2(C)CC[C@]3(C)C(=CC[C@@H]4[C@@]5(C)[C@@H](O[C@@H]6O[C@@H](C)[C@H](O)[C@@H](O)[C@H]6O)C[C@H](OC(C)=O)[C@@](C)(COC(C)=O)[C@@H]5CC[C@]43C)[C@H]2C1`, the pIC50 is 6.52 with HCT-116, 6.22 in the experiment on MCF7 and 6.05 in the experiment with KB. Further, the pKi on Bcl-2-like protein 1 is < 4.00.
As for `COC(=O)[C@]1(C)CC[C@]2(C)CC[C@]3(C)C(=CC[C@@H]4[C@@]5(C)[C@@H](O)C[C@H](O)[C@@](C)(COC(C)=O)[C@@H]5CC[C@]43C)[C@H]2C1`, the pIC50 with HCT-116 is 5.77; with MCF7, 5.34; in the experiment on KB, 5.54. In addition, the pKi at Bcl-2-like protein 1 is < 4.00.
Regarding `CC(=O)O[C@@]12CO[C@@H]1C[C@H](O)[C@@]1(C)C(=O)[C@H](O)C3=C(C)[C@@H](OC(=O)[C@H](O)[C@@H](NC(=O)OC(C)(C)C)c4ccccc4)C[C@@](O)([C@@H](OC(=O)c4ccccc4)[C@H]21)C3(C)C` [DOCETAXEL], the values for the negative logarithm of the IC50 (pIC50) in the experiment on HCT-116, in the experiment on MCF7 and with KB were 8.92, 9.15 and 9.82, respectively.
Turning to `C/C=C(/C)C(=O)O[C@@H]1CC(C)(C)C[C@@H]2C3=CC[C@@H]4[C@@]5(C)CCC(=O)[C@](C)(CO)[C@@H]5CC[C@@]4(C)[C@]3(C)CC[C@]21C(=O)O` [ICTEROGENIN], the pIC50 in the experiment with HCT-116 is 5.24; in the experiment on L1210 it was 5.17; in the experiment on MCF7, 4.95; in the experiment on KB, 4.82. For the same molecule, the pKi on Bcl-2-like protein 1 is 5.12.
The matching figures for `C/C=C(/C)C(=O)O[C@@H]1CC(C)(C)C[C@H]2C3=CC[C@@H]4[C@@]5(C)CCC(=O)C(C)(C)[C@@H]5CC[C@@]4(C)[C@]3(C)CC[C@@]12C(=O)O` [LANTADENE A]: 4.38, 4.79, 4.35, 4.80 and < 4.00.
`CC(C)=CC(=O)O[C@@H]1CC(C)(C)C[C@@H]2C3=CC[C@@H]4[C@@]5(C)CCC(=O)C(C)(C)[C@@H]5CC[C@@]4(C)[C@]3(C)CC[C@]21C(=O)O` [LANTADENE B]: the pIC50 with HCT-116 is 4.94; in the experiment with L1210 it was 4.79; in the experiment on MCF7, 4.36; in the experiment with KB, 4.60. On Bcl-2-like protein 1, the pKi is < 4.00.

Values taken from ChEMBL document CHEMBL1152410, “Cytotoxic pentacyclic triterpenoids from Combretum sundaicum and Lantana camara as inhibitors of Bcl-xL/BakBH3 domain peptide interaction” (J Nat Prod, 2009).
